How the values were obtained:
KDM5B PHD3 finger [1] = assay: 1H,15N HSQC NMR titration, KDM5B PHD3; assay type: binding, human; settings: WT PHD3; 1H,15N HSQC titration, 298K, 0.1 mM protein, 12-mer peptides
Procedure, shortened: (§1)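 1H,15N HSQC titration of uniformly 15N-labeled PHD3 at 0.1 mM, wild type or mutated (including D1506R). Spectra recorded with increasing concentrations of 12-mer histone tail peptides and superimposed. Per-residue normalized chemical shift changes calculated as Δδ = √[(ΔδH)² + (ΔδN/5)²].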

KDM5B PHD3 finger [2] = assay: Tryptophan fluorescence titration, KDM5B PHD3; assay type: binding, human; settings: WT PHD3; NMR and fluorescence spectroscopy
Procedure, shortened: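 Tryptophan fluorescence at 25 °C: PHD3 in PBS titrated with increasing histone peptide concentrations. Excitation 295 or 280 nm; emission scanned 305–405 nm in 0.5 nm steps with 1 s integration; three scans averaged. Kd from nonlinear least-squares fit of intensity change to a quadratic binding equation; mean of three separate experiments, error as standard deviation.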

KDM5B PHD1 finger = molecular target: T1, KDM5B PHD1 finger (Homo sapiens, UniProt Q9UGL1); assay: 1H,15N HSQC NMR titration, KDM5B PHD1; assay type: binding; settings: WT PHD1; NMR spectra, 298K, 0.1 mM 15N-labeled protein, 12-mer peptide
T1 sequence (Q9UGL1 309-359 limits assumed): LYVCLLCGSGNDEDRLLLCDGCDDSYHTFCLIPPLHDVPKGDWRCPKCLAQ
Procedure, shortened: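 Uniformly 15N-labeled wild-type PHD1 at 0.1 mM; 1H,15N HSQC spectra recorded over increasing concentrations of 12-mer histone tail peptides. Normalized shift change Δδ = √[(ΔδH)² + (ΔδN/5)²] in ppm. Kd obtained by nonlinear least-squares fit of Δδ against peptide and protein concentrations to a quadratic binding equation.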

[3] = tested on: KDM5B PHD3 mutants (W1502, W1512, D1506R); assay: Binding to KDM5B PHD3 mutants; parameters: species or system human; settings: Fig. 6c-e
Procedure, shortened: as §1

interaction with PHD3 D1506R mutant ([3]; acidic D1506 replaced with an arginine)	interaction with PHD3 W1502 and W1512 mutants ([3]; mutation of W1502 and W1512)	Substance	pattern of chemical shift changes in HSQC spectra of PHD3 (KDM5B PHD3 finger [1])	preference of PHD3 among H3K4me3/2/1/0 (KDM5B PHD3 finger [2])	affinity of association (KDM5B PHD1 finger)
		H3K4me1: H3K4me1 peptide, residues 1-12 of H3, monomethylated lysine 4	almost identical pattern of chemical shift changes		
		H3K4me2: H3K4me2 peptide, residues 1-12 of H3, dimethylated lysine 4	almost identical pattern of chemical shift changes		
reduced it	disrupted interaction	H3K4me3: trimethylated H3K4me3 peptide, 12-mer histone tail peptide; biotinylated in pull-downs	almost identical pattern of chemical shift changes	only slight preference for the trimethylated state of H3K4	almost negligible association in the mM range of affinities

— paper PMC3918441 (Cell reports, 2014)
